Source: ChEMBL document CHEMBL1121810, “Antihypertensive activity of 6-arylpyrido[2,3-d]pyrimidin-7-amine derivatives” (1981)

Experiments:
Type in all cases: functional
Settings in all cases: route oral
Rattus norvegicus [1] = experiment: Effect on heart rate of spontaneously hypertensive rats, 10 hr after peroral administration at 50 mg/kg
Outline: (§1)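 Heart rate was derived from the pulsatile arterial pressure signal in conscious catheterized male SHR (22-24 weeks, 250-350 g), with continuous monitoring sampled 3 min per 30 min. Drug was given by gavage as a 4% gum acacia suspension at 2 mL/kg, dose as free base, to groups of 3-4 rats with mean pressure >150 mmHg. Individual 30-min means were compared with pretreatment values.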

Rattus norvegicus [2] = experiment: Effect on heart rate of spontaneously hypertensive rats, 24 hr after peroral administration at 50 mg/kg; outline: as §1
Rattus norvegicus [3] = experiment: Effect on heart rate of spontaneously hypertensive rats, 2 hr after peroral administration at 50 mg/kg; outline: as §1
Rattus norvegicus [4] = experiment: Blood pressure rating in spontaneously hypertensive rats, 10 hr after peroral administration of 50 mg/kg of compound
Outline: (§2)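 Conscious male SHR (Kyoto-Wistar origin, 22-24 weeks, 250-350 g) with indwelling catheters, given about 160 units heparin/day in saline. Only rats with mean blood pressure >150 mmHg and pulse pressure >25 mmHg were used, in groups of 3-4. Dosing was oral gavage at 2 mL/kg in 4% gum acacia suspension, as free base. Pressure was sampled 3 min of every 30 min, and 30-min means were compared with pretreatment values.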

Rattus norvegicus [5] = experiment: Blood pressure rating in spontaneously hypertensive rats, 24 hr after peroral administration of 50 mg/kg of compound; outline: as §2
Rattus norvegicus [6] = experiment: Blood pressure rating in spontaneously hypertensive rats, 2 hr after peroral administration of 50 mg/kg of compound; outline: as §2
Rattus norvegicus [7] = experiment: Maximum percent decrease in heart rate of spontaneously hypertensive rats, 6 hours after peroral administration of 50 mg/kg of compound
Outline: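 Conscious male SHR (Kyoto-Wistar origin, 22-24 weeks, 250-350 g; mean BP >150 mmHg, pulse pressure >25 mmHg) with indwelling catheters, ~0.8 mL heparinized saline/day. Dosed by gavage as a 4% gum acacia suspension, 2 mL/kg, free-base doses, 3-4 rats per group. Heart rate was derived from the pulsatile pressure signal, sampled 3 min every 30 min, and 30-min means were compared with pretreatment values.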

Compound	Activity rating (Rattus norvegicus [1])	Activity rating (Rattus norvegicus [2])	Activity rating (Rattus norvegicus [3])	Activity rating (Rattus norvegicus [4])	Activity rating (Rattus norvegicus [5])	Activity rating (Rattus norvegicus [6])	Decrease (Rattus norvegicus [7]) [%]
Cc1ncc2cc(-c3ccccc3C(F)(F)F)c(N)nc2n1	0	0	0	–	–	–	–
Nc1nc2nc(C(F)(F)F)ncc2cc1-c1c(Cl)cccc1Cl	0	0	0	–	–	–	–
Cc1ncc2cc(-c3cccc(Cl)c3Cl)c(N)nc2n1	0	0	0	–	–	–	–
Cc1ncc2cc(-c3ccccc3I)c(N)nc2n1	0	0	0	–	–	–	–
Cc1nc(N)c2cc(-c3c(Cl)cccc3Cl)c(N)nc2n1	0	0	0	–	–	–	–
Nc1nc2ncncc2cc1-c1ccccc1	0	0	0	–	–	–	–
CCOc1nc(C)nc2nc(N)c(-c3c(Cl)cccc3Cl)cc12	–	–	–	0	0	0	–
Cc1ncc2cc(-c3ccc([N+](=O)[O-])cc3)c(N)nc2n1	–	–	–	0	0	0	–
Cc1ncc2cc(-c3cccnc3)c(N)nc2n1	0	0	0	–	–	–	–
Cc1ncc2cc(-c3ccc(Cl)cc3)c(N)nc2n1	0	0	0	–	–	–	–
Cc1ncc2cc(-c3ccccc3)c(N)nc2n1	0	0	0	–	–	–	–
CCc1ncc2cc(-c3c(Cl)cccc3Cl)c(N)nc2n1	1	0	0	–	–	–	15
Cc1ccccc1-c1cc2cnc(C3CC3)nc2nc1N	–	–	–	0	0	0	–
Cc1ncc2cc(-c3ccccc3F)c(N)nc2n1	0	0	0	–	–	–	–
CCc1ncc2cc(-c3ccccc3C)c(N)nc2n1	0	0	0	–	–	–	–
Cc1cccc(-c2cc3cncnc3nc2N)c1C	0	0	0	–	–	–	–
CCc1ncc2cc(-c3ccccc3Cl)c(N)nc2n1	0	0	0	–	–	–	–
Cc1ncc2cc(-c3ccc(Cl)c(Cl)c3)c(N)nc2n1	0	–	0	–	–	–	–
Nc1nc2nc(/C=C/c3ccccc3)ncc2cc1-c1c(Cl)cccc1Cl	–	–	–	1	0	0	13
Nc1nc2nc(C3CC3)ncc2cc1-c1c(Cl)cccc1Cl	–	–	–	0	0	0	–
Cc1ncc2cc(-c3cccc(Br)c3C)c(N)nc2n1	0	0	0	–	–	–	–
Cc1ncc2cc(-c3ccco3)c(N)nc2n1	–	–	–	0	0	0	–
Nc1nc2nc(C3CC3)ncc2cc1-c1ccccc1Br	–	–	–	0	0	0	–
Nc1nc2ncncc2cc1-c1cccnc1	0	0	0	–	–	–	–
CCc1ccccc1-c1cc2cnc(C)nc2nc1N	0	0	0	–	–	–	–
Nc1nc2ncncc2cc1-c1ccccc1C(F)(F)F	0	0	0	–	–	–	–
Cc1ncc2cc(-c3cccc(C)c3C)c(N)nc2n1	0	0	0	–	–	–	–
Cc1ncc2cc(-c3c(C)cccc3C)c(N)nc2n1	0	0	0	–	–	–	–
